High-throughput results as filed in PubChem BioAssay.
dFosB act-1 = enhances mouse delta FosB homodimer DNA binding; 340,000 compounds, 0.99% hits; purified delta FosB, TAMRA-CDK5 oligo fluorescence polarization; percent of positive-control signal above neutral wells; activation, % at 25 µM; P13346;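 active = mean activation above about 17%, with every replicate also reaching it, limit read from the data, passing the limit was not always enough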
Target sequence (P13346 whole entry, looked up): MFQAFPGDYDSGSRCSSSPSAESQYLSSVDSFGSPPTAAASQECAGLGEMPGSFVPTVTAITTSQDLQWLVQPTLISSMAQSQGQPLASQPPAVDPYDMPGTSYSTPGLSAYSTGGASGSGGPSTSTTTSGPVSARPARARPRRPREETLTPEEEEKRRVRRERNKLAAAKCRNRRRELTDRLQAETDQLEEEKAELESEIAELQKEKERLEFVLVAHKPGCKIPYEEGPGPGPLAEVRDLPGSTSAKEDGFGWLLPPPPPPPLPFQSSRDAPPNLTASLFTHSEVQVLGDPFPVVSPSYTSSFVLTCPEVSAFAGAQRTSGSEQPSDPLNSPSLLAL
RAD52 inh = RAD52 (human) annealing inhibition; P43351; recombinant RAD52 DNA annealing, FRET fluorescence; inhibition, % at 18.7 µM; 360,000 compounds, 0.46% hits;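 active = every replicate showing at least 50% inhibition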
AF4-AF9 inh = MLL-AF4/AF9 protein interaction inhibition | 350,000 compounds, 0.47% hits | AlphaScreen, biotin-AF4 peptide binding to FLAG-AF9 | inhibition, % at 10 µM | P42568;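 active = every replicate reaching a set inhibition limit, whatever the replicate mean, cut at about 25% in these data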
RAD54 inh = RAD54 (human) branch migration inhibition; Q92698; RAD54 Holliday junction branch migration, FAM/BHQ fluorescence; inhibition, % at 10.4 µM; 360,000 compounds, 0.14% hits; AID 602329;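 active = mean normalized replicate activity at least 40 and at least half of replicates scoring 40 or more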;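 note: inhibitors cause a drop in the FAM fluorescence signal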
S100A4 inh HTS = blocks human S100A4 binding to myosin IIA peptide. AID 652163. 360,000 compounds, 0.14% hits. inhibition, % at 10.7 µM. P26447. S100A4/TAMRA-MyoIIA peptide fluorescence polarization;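 active = mean inhibition of at least 70% across replicates, with every replicate also reaching that level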
Target sequence (P26447 whole entry, looked up): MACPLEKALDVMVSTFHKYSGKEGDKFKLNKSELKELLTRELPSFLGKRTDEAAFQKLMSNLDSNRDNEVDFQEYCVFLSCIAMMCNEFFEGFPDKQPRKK
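Material: S100A4 monomer protein | Medium: HEPES pH 7.2 with CaCl2, KCl, NaCl, DTT, Triton | Reagent: Labelled myosin peptide probe, 5 nM | Doses: One dose per compound | Times: 5 min incubation before reading | Benchmarks: Neutral control DMSO, positive control TFP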
dFosB act-2 = delta FosB (mouse) homodimer activation | shares compounds with dFosB act-1 | purified delta FosB, TAMRA-CDK5 oligo fluorescence polarization; normalised: neutral wells 0, positive control 100 | activation, % at 24.9 µM | 2,400 tested, under 10 active | AID 588690;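 active = highest replicate activation at or above 34% and every replicate reaching that threshold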;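 note: higher polarization means more probe DNA bound by delta FosB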
Hits are given with their value; - = inactive; . = not tested or not shown. An excerpt weighted towards active compounds, which were near 1.5% of everything screened.

SMILES	dFosB act-1	RAD52 inh	AF4-AF9 inh	RAD54 inh	S100A4 inh HTS	dFosB act-2
C[C@H](CO)N1C[C@H](C)[C@@H](CN(C)C(=O)Nc2ccc3c(c2)OCO3)Oc2ccc(NC(=O)Nc3ccc(C(F)(F)F)cc3)cc2CC1=O	.	-	-	.	-	.
O=C(NCCC1=CCCCC1)C1CCC(CNc2nc(=S)[nH]c3ccccc23)CC1 (stereo unspecified)	23	-	-	-	-	-
O=C(Nc1c(-c2ccccc2)nc2ncccn12)c1cc2ccccc2oc1=O	38	-	-	-	-	-
CCC(=O)N1C[C@H](C)[C@H](OC)CN(C)C(=O)c2cc(NS(=O)(=O)CC)ccc2OC[C@@H]1C	.	-	-	-	-	.
C#CCn1c(=NC(=O)c2sc3ccccc3c2Cl)sc2cc(S(N)(=O)=O)ccc21	77	.	.	-	.	-
CCOc1ccccc1CNC(=O)Cn1nc(C)c2c(C)n(-c3ccc(C)cc3)nc2c1=O	53	.	.	-	.	-
O=C(CSc1nnc(NC(=O)c2ccco2)s1)Nc1ccc(F)cc1F	20.0	-	-	-	-	-
COc1ccc(-n2c(=S)[nH]c3cc(C(=O)Nc4ccc(OC)c(OC)c4)ccc3c2=O)cc1	127	.	.	-	.	-
COc1ccc(S(=O)(=O)N(C)C[C@@H]2OCc3ccccc3-c3ccccc3C(=O)N([C@H](C)CO)C[C@H]2C)cc1	.	-	-	-	-	.
Cc1noc(C)c1S(=O)(=O)Nc1cccc2c1O[C@@H](CN(C)CC1CC1)[C@@H](C)CN([C@@H](C)CO)C2=O	.	-	-	-	-	.
O=C(COC(=O)c1cc(=O)[nH]c2ccccc12)NCc1ccc(Cl)cc1	57	-	-	-	-	-
O=C(Nc1cccnc1)c1cc(-c2ccc(Cl)cc2Cl)on1	62	-	-	-	-	-
CCOc1ccc(C(=O)N/N=C/c2cc([N+](=O)[O-])cs2)cc1	21	-	-	.	-	-
C[C@H]1CN([C@@H](C)CO)C(=O)c2c(c3ccccc3n2C)-c2ccccc2CO[C@@H]1CN(C)C(=O)c1ccc(F)cc1	.	-	-	-	-	.
O=C(Nc1ccc(S(=O)(=O)Nc2nccs2)cc1)c1ccc(N2C(=O)c3ccccc3C2=O)cc1	33	-	-	.	-	-
COc1ccc(N(CC(=O)Nc2ccc3c(c2)OCCO3)S(=O)(=O)c2c(C)noc2C)cc1	37	.	.	-	.	-
O=C(Nc1ccc(Br)cc1)c1cccc(N2C(=O)C3C4CCC(C4)C3C2=O)c1 (stereo unspecified)	20	.	.	-	.	-
Cn1c(SCC(=O)c2ccc3c(c2)NC(=O)CO3)nc2ccccc21	39	-	-	.	-	-
N#CCC(=O)N/N=C/c1cn(Cc2ccccc2C#N)c2ccccc12	-	-	-	-	-	.
Cc1ccc(-c2csc(NC(=O)Cn3cnc4c3c(=O)n(C)c(=O)n4C)n2)cc1C	-	.	.	-	.	.
Cc1ccc(NC(=O)c2c(C(=O)Nc3ccccc3)sc3nc(C)cc(=O)n23)cc1	32	-	-	.	-	-
O=C(C[C@@H]1CC[C@@H](NC(=O)Nc2ccc(F)cc2)[C@H](CO)O1)NCc1cccc(F)c1	.	-	-	-	-	.
COc1cc(OC)c(/C=C2\SC(=O)N(CC(=O)Nc3ccccc3F)C2=O)c(OC)c1	23.4	-	-	-	-	-
COc1ccc(-c2cc3c(=O)n(CC(=O)Nc4ccc(C(C)=O)cc4)ncn3n2)cc1	74	-	-	-	-	-
Cc1ccc(NC(=O)c2cc3ccccc3oc2=N)cc1	-	-	-	-	-	.
SMILES	dFosB act-1	RAD52 inh	AF4-AF9 inh	RAD54 inh	S100A4 inh HTS	dFosB act-2
CCc1ccc(NC(=O)C(C)OC(=O)c2cc(=O)[nH]c3ccc(S(=O)(=O)Nc4ccc(F)cc4)cc23)cc1 (stereo unspecified)	100	-	-	.	-	-
C[C@@H]1CN([C@H](C)CO)C(=O)c2cc(C#CC3CC3)cnc2O[C@H]1CN(C)C(=O)Nc1ccccc1	.	-	-	-	-	.
O=S1(=O)N=C(Nc2ccc(S(=O)(=O)N3CCCCC3)cc2)c2ccccc21	47	.	.	.	.	-
O=C(COc1ccc(Cl)cc1Cl)Nc1ccccn1	-	-	-	-	-	.
COc1ccc2nc(NC(=O)C3CCCN(S(=O)(=O)c4cccc5nsnc45)C3)sc2c1 (stereo unspecified)	25	.	.	-	.	-
O=C(NCc1ccccc1Cl)[C@H]1[C@H](CO)[C@H]2Cn3c(cccc3=O)[C@H]2N1C(=O)C1CCCC1	.	-	-	-	-	.
Cc1ccc(-c2csc(N(CCCN3CCOCC3)C(=O)c3ccco3)n2)cc1	-	.	.	-	.	.
C[C@H]1CN([C@@H](C)CO)C(=O)c2cc(NC(=O)Nc3ccc(C(F)(F)F)cc3)ccc2O[C@H]1CN(C)C	.	-	-	-	-	.
Nc1ccc(S(=O)(=O)Nc2nccc(/C=C/c3ccccc3F)n2)cc1	26	-	-	.	-	-
O=C(Cn1cnc2c(nnn2Cc2ccccc2)c1=O)Nc1ccc2c(c1)OCCO2	30	-	-	-	-	-
CCn1c(=O)c(C(=O)NNS(=O)(=O)c2ccc(NC(=O)OC)cc2)c(O)c2ccccc21	-	-	-	-	-	.
O=C(NCCc1ccc(Cl)cc1)C1CCC(CNc2nc(=S)[nH]c3ccccc23)CC1 (stereo unspecified)	72	-	-	-	-	-
CN(c1ccc(C(=O)NCCSCc2ccco2)cc1)S(C)(=O)=O	-	.	.	-	.	.
O=[N+]([O-])c1ccc2nc[nH]c2c1	-	-	-	-	-	.
Cc1cccc(C)c1NC(=O)CCCn1nc(C)c2c(C)n(-c3ccccc3)nc2c1=O	19	-	-	-	-	-
Cc1ccc(NC(=O)CCCn2nc(C)c3c(C)n(-c4ccccc4)nc3c2=O)cc1C	-	-	-	-	-	.
Nc1nc(CSC(=S)N2CCN(c3ccccc3)CC2)nc(Nc2ccc(F)cc2)n1	47.3	.	.	-	.	-
O=C(C[C@H]1CC[C@H]2[C@@H](COC[C@@H](O)CN2Cc2cccc(-c3ccncc3)c2)O1)N1CCN(c2ccccc2)CC1	.	-	-	-	-	.
C[C@H](NC(=O)C[C@H]1C[C@@H]2c3cc(NC(=O)CC4CC4)ccc3O[C@@H]2[C@H](CO)O1)c1ccccc1	.	-	-	-	-	.
COc1ccc(CN(C)C[C@H]2Oc3ccc(N(C)C)cc3CC(=O)N([C@H](C)CO)C[C@H]2C)cc1	.	-	-	-	-	.
O=C(Nc1cccc(-c2cn3ccccc3n2)c1)c1cc2ccccc2oc1=O	61	-	-	-	-	-
O=C(NCc1ccccc1Cl)C1CCC(CNc2nc(=S)[nH]c3ccccc23)CC1 (stereo unspecified)	71	-	-	.	-	-
COc1ccccc1CCNC(=O)C1CCN(c2nnc(C)c3c(C)n(-c4ccc(C)cc4)nc23)CC1	-	-	-	-	-	.
